Shown are actives, neighbours in structure and some others; about 1.5% of the full set was active somewhere.
LANA-H2B inh: blocks KSHV LANA binding to histone H2A/H2B; Q9QR71; inhibition, % (no concentration beside the values); cell-free LANA-H2A/H2B peptide, fluorescence polarization; 320,000 compounds, 0.6% hits; in the data active = inhibition mostly above about 10%, no sharp cut-off; inactive = mostly below about 6.7%
EBNA-1 inhibitor: blocks EBNA-1 binding to DNA. EBNA-1 DNA binding, fluorescence polarization. inhibition, % at 14.8 µM. 300,000 compounds, 0.34% hits. AID 1950; in the data active = inhibition above about 28%
Bfl-1 A1 inh: inhibitors of the anti-apoptotic protein A1, read as caspase activation | MEF A1-2A-BIM cells, Caspase-Glo 3/7 luminescence, 3 h; percent of clofoctol response, vehicle zero | caspase activation, % (test concentration not listed) | 330,000 compounds, 0.066% hits | AID 2462;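 active = over half of replicate activation scores above 10%, or exactly half above 10 with the replicate mean above 10; inconclusive = replicate mean below 10 yet half the replicates above 10; inactive = over half of replicates below 10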
HNF4A DNA FP: change in binding of human HNF4 alpha to DNA; P41235; HNF4a-FITC DNA binding, fluorescence polarization, 1 h; activity change, % at 10 µM; 360,000 compounds, 0.3% hits; in the data active = activity change above about 30%, passing the limit was not always enough
Target sequence (P41235 whole entry, looked up): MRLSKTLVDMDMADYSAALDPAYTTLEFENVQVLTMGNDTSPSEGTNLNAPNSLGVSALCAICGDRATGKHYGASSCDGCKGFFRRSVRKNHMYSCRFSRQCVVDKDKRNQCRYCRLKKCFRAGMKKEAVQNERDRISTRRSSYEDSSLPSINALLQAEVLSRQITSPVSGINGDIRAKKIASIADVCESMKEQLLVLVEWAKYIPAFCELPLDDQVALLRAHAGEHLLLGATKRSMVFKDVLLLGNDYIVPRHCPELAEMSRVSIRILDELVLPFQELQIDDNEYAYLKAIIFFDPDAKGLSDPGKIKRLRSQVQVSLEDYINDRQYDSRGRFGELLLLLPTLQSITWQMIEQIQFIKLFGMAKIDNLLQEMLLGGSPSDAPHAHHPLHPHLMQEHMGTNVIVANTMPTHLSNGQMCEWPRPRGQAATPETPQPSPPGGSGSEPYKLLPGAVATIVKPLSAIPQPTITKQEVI
CSN inh: CSN deneddylation inhibition; Q92905; Purified CSN, SCF-Nedd8-OG deneddylation, fluorescence polarization; inhibition, % at 12.5 µM; 360,000 compounds, 0.38% hits; AID 651999;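 active = pattern-corrected inhibition above about 35%, with an unprinted fluorescence ratio check between 0.5 and 1.5, limit read from the data, passing the limit was not always enough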;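 also: 0% = enzyme with substrate and 100% = substrate without enzyme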
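Material: human Csn5 produced in HEK293T cells; Input: enzyme 0.24 nM; Reagent: SCFSkp2-Nedd8OG substrate at 10 nM final; Dosing: 12.5 µM compound; Incubation: 90 min reaction at room temperature; Detection: fluorescence polarization of the substrate; Evaluation: % inhibition of substrate cleavage by Csn5; Control set: substrate-only high control, full reaction low control.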
ZTA DNA inh: ZTA (EBV) inhibition in EBNA-1 counter-screen. P03206. ZTA-DNA binding, fluorescence polarization. inhibition, % at 11 µM. 320,000 compounds, 0.15% hits; in the data active = inhibition above about 33%
EBNA-1 confirm: EBNA-1 (EBV) inhibition, confirmation. shares compounds with EBNA-1 inhibitor. AID 2292. inhibition, % at 14.8 µM. Recombinant EBNA-1 DBD, Cy5-DNA fluorescence polarization. 830 compounds, 35% hits;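 active = mean inhibition across replicates above a set limit taken from the earlier primary screen, cut at about 28% in these data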;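 also: plate controls were EBNA-1 protein with DMSO for no effect and wells lacking EBNA-1 for full effect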
ZTA counter trip: counter-screen for EBNA-1 inhibitors: Epstein-Barr virus ZTA inhibitors, triplicate; Zta-ZRE DNA binding, Cy5 fluorescence polarization; shares compounds with EBNA-1 inhibitor; AID 2328; inhibition, % at 11.1 µM; 830 tested, under 10 active;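 active = mean inhibition over triplicates above a set limit taken from the primary EBNA-1 screen, cut at about 37% in these data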;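 also: purified full length Zta protein with Cy5 labeled ZRE DNA probe; 0% = Zta with DMSO and 100% = wells lacking Zta protein; inhibitors lower polarization by freeing the labeled DNA probe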
* = called active by the depositor; ? = inconclusive; . = no result shown.

SMILES	LANA-H2B inh	EBNA-1 inhibitor	Bfl-1 A1 inh	HNF4A DNA FP	CSN inh	ZTA DNA inh	EBNA-1 confirm	ZTA counter trip
CCC(/C=C1\Sc2ccc(OC)cc2N1CC)=C\c1sc2ccc(OC)cc2[n+]1CCCS(=O)(=O)[O-]	0	56*	-1	6	0	104*	.	.
O=c1cc(CN2CCN(S(=O)(=O)c3ccccc3)CC2)nc2sccn12	-3	0	0	0	2	4	.	.
CCCn1c(N)c(C(=O)CSc2nnc(-c3c[nH]c4ccccc34)n2C2CC2)c(=O)[nH]c1=O	-1	.	0	2	-2	.	.	.
Cc1ccc(CN2C(=O)c3ccccc3C2c2nnnn2C(C)C)cc1 (stereo not drawn)	.	.	.	-3	-4	.	.	.
O=C(CCC(=O)c1ccc(Cl)cc1)OCn1nnc2ccccc2c1=O	-8	.	0	-1	0	.	.	.
Cn1c(=O)n(C)c2cc(/C=C3/NC(=O)N(Cc4ccccc4)C3=O)ccc21	-1	134*	0	7	-1	-7	113*	1
Cc1ccc2c(nc3s/c(=C/c4cccs4)c(=O)n32)c1C	.	.	.	6	4	.	.	.
CCOC(=O)C1=C[C@@H](C(C)(C)C)N(S(=O)(=O)c2ccccc2C)[C@H]1c1ccc(Cl)cc1	.	.	.	-6	-2	.	.	.
C=CCn1c(=NC(=O)C2COc3ccccc3O2)sc2cc(S(N)(=O)=O)ccc21 (stereo not drawn)	-2	31*	0	1	-2	8	11	-10
Cc1ccc(S(=O)(=O)N(CC(=O)N/N=C\c2cccs2)c2cccc3cccnc23)cc1	1	32*	-1	-1	-11	-5	28*	-4
C=CCNc1c2c(nc3nnnn13)CCCC2	.	-4	-1	6	-4	-3	.	.
O=C(CCl)N(C1CCCC1)C1CCS(=O)(=O)C1 (stereo not drawn)	2	13	0	4	-4	-1	.	.
Cc1cc(C(=O)CN2C(=O)NC3(CCCc4sccc43)C2=O)c(C)n1-c1ccc(Cl)cc1 (stereo not drawn)	1	34*	0	1	0	-4	17	-11
CC(=O)Nc1ccc(S(=O)(=O)N(C)c2ccc(OCC(=O)NCCc3ccccc3F)cc2)cc1	.	.	.	5	0	.	.	.
CNC(=O)CN(C1CCCCC1)S(=O)(=O)c1ccc(F)cc1	-2	-11	0	-1	-1	-15	.	.
CC(=O)c1ccc(C(=O)Nc2sc3c(c2C(N)=O)CCN(Cc2ccccc2)C3)cc1	-26	-3	-1	71	44	14	.	.
CNCCCC1c2ccccc2C=Cc2ccccc21	-5	0	0	2	-4	1	.	.
COc1ccccc1CN(C)C(=O)CN1C(=O)c2ccccc2C1=O	-3	11	0	0	0	5	.	.
N#C/C(=C\c1cn(Cc2ccccc2F)c2ccccc12)C(=O)NCc1ccco1	-2	62*	-1	8	-3	6	57*	-6
Cc1ccc(S(=O)(=O)/N=C(\N)Nc2nc(C)c3cc(C)ccc3n2)cc1	0	11	0	2	1	11	.	.
COc1ccc(/C=C/C(=O)Oc2ccc(/C=N/NC(=O)COc3c(C)cccc3C)cc2)cc1	2	14	-1	-2	0	-4	.	.
O=C(N/C(=C/c1ccc(Br)cc1)c1nc2ccccc2[nH]1)c1ccco1	-4	31*	0	-2	2	18	82*	18
CCc1ccc(OCCn2cccn2)cc1	-1	-5	0	1	5	-2	.	.
CN(C)c1ccc(NC(=O)Cn2c(=O)n(Cc3ccccc3)c(=O)c3ccccc32)cc1	-1	43*	1	0	-5	10	35*	2
